High-throughput results as filed in PubChem.
The list is not random: actives were taken first. Their share in the collection is about 4.5%.
CHO parental Ca: ATP-evoked calcium signal inhibitors, parental CHO, primary screen, counter-screen for OX1R antagonist project, cell-based, fluorescence, Fluo-8 calcium dye. parental CHO-K1, ATP-induced calcium, Fluo-8 fluorescence. hit rate 0.63% among 330,000. inhibition, % at 5.6 µM. AID 463079, 2010;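 active = inhibition above that plate's mean sample inhibition plus 3 SD, cut at about 26% in these data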;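 also: 0% = ATP-challenged DMSO wells and 100% = DMSO wells without ATP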
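Assay system – parental CHO cells · Reagent – ATP stimulus · Detection – intracellular calcium via Fluo-8 no-wash fluorescent dye · Evaluation – percent inhibition of ATP-evoked calcium rise, normalized to controls · Controls – ATP wells versus no-ATP DMSO wells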
OX1R antag-1: antagonists of human orexin 1 receptor (OX1R). Orexin/Hypocretin receptor type 1 (Homo sapiens), O43613. OX1R-expressing cells, FRET antagonist read-out. inhibition, % at 6.6 µM. hit rate 1.8% among 330,000. AID 485270, 2010; in the data active = inhibition mostly above about 38%, no sharp cut-off; inactive = mostly below about 40%;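 also: 0% = agonist challenge alone and 100% = reference antagonist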
TAAR1 antagonist: human TAAR1 antagonists, primary screen, Fluo-8 calcium fluorescence, CHO RD-HGA16 cells; hit rate 1.5% among 360,000; antagonist; AID 624466, 2012; Trace amine-associated receptor 1 (Homo sapiens), Q96RJ0; inhibition, % at 3 µM;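 active = inhibition above a per-plate cutoff, the mean inhibition of test compounds on that plate plus 3 SD, cut at about 49% in these data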;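 also: 0% = DMSO plus EC80 beta-PEA response and 100% = DMSO alone without agonist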
Target sequence (Q96RJ0 whole entry, looked up): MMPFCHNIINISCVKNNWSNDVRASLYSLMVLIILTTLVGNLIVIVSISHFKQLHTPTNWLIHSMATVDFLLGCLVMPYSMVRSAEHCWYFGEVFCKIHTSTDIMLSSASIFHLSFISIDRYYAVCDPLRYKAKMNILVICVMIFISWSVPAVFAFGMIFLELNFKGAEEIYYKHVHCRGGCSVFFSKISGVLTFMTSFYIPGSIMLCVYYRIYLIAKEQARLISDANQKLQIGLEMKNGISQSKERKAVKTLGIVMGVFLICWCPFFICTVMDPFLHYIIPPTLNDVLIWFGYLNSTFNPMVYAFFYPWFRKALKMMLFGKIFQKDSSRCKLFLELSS
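System: CHO RD-HGA16 cells bearing hTAAR1. Reagent: EC80 β-phenethylamine stimulus. Schedule: seeding 17-24 h prior, 75-min 37 °C, 30-min RT dye loading. Signal: Fluo-8 intracellular calcium dye fluorescence, real-time kinetic reads. Read-out: % inhibition from peak post-agonist over basal fluorescence ratio. Benchmarks: vehicle wells and EC80 agonist wells. Replicates: n of 1.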
TAAR1 ag: human TAAR1 agonists, primary screen, Fluo-8 calcium fluorescence, CHO RD-HGA16 cells; Trace amine-associated receptor 1 (Homo sapiens), Q96RJ0; vehicle wells 0%, saturating PEA agonist 100%; activation, % at 3 µM; hit rate 0.99% among 360,000; AID 624467, 2012;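 active = activation above the mean activation of all test compounds in the run plus 3 SD, cut at about 38% in these data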
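System: CHO-derived RD-HGA16 cells with stable Gα16 and human TAAR1 / Times: 17-24 h plating, Fluo-8 75 min 37 °C, 30 min RT / Technique: calcium-sensitive Fluo-8 signal, excitation 470-495, emission 515-575 nm / Measure: % activation relative to PEA EC100 response / Benchmarks: DMSO and PEA EC100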
OX1R antag-2: OX1R (HCRTR1) antagonists, primary screen, fluorescence, CHO/OX1R cells, Fluo-8 calcium, orexin A; Orexin/Hypocretin receptor type 1 (Homo sapiens), O43613; Fluo-8 calcium fluorescence; inhibition, % at 5 µM; hit rate 0.43% among 330,000; AID 434989, 2010;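 active = inhibition above its plate's threshold, mean inhibition of all tested compounds on the plate plus 3 SD, cut at about 37% in these data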;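 also: 0% = orexin A challenge wells and 100% = SB-334867-A antagonist wells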
GPR7 antag: GPR7 receptor antagonists, primary screen, cell-based, fluorescence, single concentration; Neuropeptides B/W receptor type 1 (Homo sapiens), P48145; GPR7-expressing cells, fluorescence antagonist assay; inhibition, % at 4.4 µM; hit rate 1.1% among 290,000; AID 1861, 2009; in the data active = inhibition above about 16%, passing the limit was not always enough;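 also: cells stimulated with the agonist NPW; 0% = agonist with vehicle and 100% = vehicle without agonist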
Target sequence (P48145 whole entry, looked up): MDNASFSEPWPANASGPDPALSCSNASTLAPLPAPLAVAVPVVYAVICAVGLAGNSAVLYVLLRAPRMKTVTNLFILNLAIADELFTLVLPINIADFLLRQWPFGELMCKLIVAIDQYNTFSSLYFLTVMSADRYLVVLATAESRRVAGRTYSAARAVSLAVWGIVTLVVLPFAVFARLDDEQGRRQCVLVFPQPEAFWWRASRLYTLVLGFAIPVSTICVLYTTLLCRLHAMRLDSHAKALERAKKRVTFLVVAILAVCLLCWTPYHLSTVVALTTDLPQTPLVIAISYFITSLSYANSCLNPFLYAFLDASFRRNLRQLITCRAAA
* marks the source's active call; other numbers are inactive results; . = no result shown.

SMILES	CHO parental Ca	OX1R antag-1	TAAR1 antagonist	TAAR1 ag	OX1R antag-2	GPR7 antag
O=C1NC(=S)N(c2ccc(Cl)cc2)C(=O)/C1=C/N1CCN(C(=O)c2ccco2)CC1	14.4	14.5	4.9	38.5*	7.8	2.3
O=C(NCCN1CCC2(CC1)C(=O)NCN2c1ccccc1)c1cccs1	.	.	5.9	16.6	.	.
O=C(CN1CCOCC1)NCC(=O)Nc1ccc(Br)cc1C(=O)c1ccccc1	-12.3	4.3	21.2	1.6	-7.7	-0.8
CC(C)(C)n1nnnc1C(c1cccc2ccccc12)N1CCC2(CC1)C(=O)NCN2c1ccccc1 (configuration not stated)	.	.	0.4	-0.4	.	.
CC1CC(C)CN(CC(=O)c2ccc(OC(F)F)cc2)C1 (configuration not stated)	-6.4	15.6	-31.1	41.8*	-10.1	1.7
CC(C)C1C(C#N)=C(N)Oc2c1c(=O)oc1ccccc21 (configuration not stated)	.	.	-25.2	1.8	.	.
Cc1c(N=Nc2c(O)n(-c3ccc(Br)cc3)c(=O)[nH]c2=O)c(=O)n(-c2ccccc2)n1C	-2.2	65.8*	-9.2	11.4	-16.0	-20.8
COC1CCCCC1NCCc1ccccc1 (configuration not stated)	-17.9	22.8	-22.4	38.0*	-21.0	7.4
Cc1cccc(N2C(=O)NC(=O)/C(=C\C=C\c3ccco3)C2=O)c1	-5.0	18.7	21.6	43.8*	-10.4	-10.9
COc1ccc(-n2c(/C=C/c3ccc(O)c(O)c3)nc3ccccc3c2=O)cc1	-12.1	7.4	50.2*	11.0	1.8	-10.4
C=CCNC(=S)N1Cc2cc(Br)ccc2-n2nncc2C1	.	.	-8.4	1.8	.	.
O=P(Nc1ccccc1)(Nc1ccccc1)Oc1cccc(Cl)c1	-15.9	1.2	52.3*	13.7	2.0	-3.2
CN(CCc1ccccc1)Cc1ccccc1[N+](=O)[O-]	-4.9	28.6	-0.5	5.3	-7.4	-14.2
O=c1ccc2c(O)c3ccoc3cc2o1	0.6	25.2	9.0	1.4	-10.9	.
O=C(NCCN1CCC2(CC1)C(=O)NCN2c1ccccc1)c1ccccc1F	.	.	-10.8	2.3	.	.
O=c1c2ccccc2[se]n1-c1ccccc1	47.2*	9.0	32.4	41.3*	23.4	-9.9
CC1CCN(S(=O)(=O)c2ccc(NN=C(C#N)C#N)cc2)CC1	16.5	101.0*	.	.	25.1	-5.3
c1ccc(C2CC2)c(OCC2=NCCN2)c1	-0.6	9.5	-14.6	23.5	-10.4	.
CN1CCN(c2c(F)cc([N+](=O)[O-])c(N)c2Br)CC1	-9.5	51.9*	4.9	0.5	-4.8	-1.5
CCN(CC)S(=O)(=O)c1ccc(C)c(NCC(=O)Nc2ccc(C#N)c(Cl)c2)c1	56.4*	16.7	26.3	13.7	33.1	4.5
NNc1n[nH]c(=S)n1N	4.7	61.3*	-27.9	-1.1	4.9	-5.1
CCC(COC(=O)NC)NC(=O)Oc1cccc(C)c1 (configuration not stated)	3.6	6.1	14.6	9.4	4.0	-0.7
O=P(Oc1ccccc1)(Oc1ccccc1)C(O)c1ccccc1 (configuration not stated)	-12.2	33.9	-0.4	11.0	-17.5	.
Cc1cccc(N2C(=O)NC(=O)/C(=C\c3cccn3-c3ccc(Cl)cc3)C2=O)c1	-8.2	8.7	36.6	56.2*	-16.4	-4.2
Fc1ccc(C2=CCN(C(c3cccs3)c3nnnn3CCc3ccccc3)CC2)cc1 (configuration not stated)	-14.8	17.6	1.8	4.3	-13.1	-4.2
SMILES	CHO parental Ca	OX1R antag-1	TAAR1 antagonist	TAAR1 ag	OX1R antag-2	GPR7 antag
COC(=O)C1C(c2ccc(C)cc2)CC2CCC1N2C (configuration not stated)	.	.	-1.5	2.1	.	.
CC(C)CC12CN3CCN(CC(C3)/C1=N/O)C2	-1.1	12.0	-4.5	3.5	13.8	-7.0
CCN(CC)c1ccc(CNCCc2ccccc2F)cc1	-6.0	1.9	-3.6	39.8*	-15.9	6.7
COC1CC=C2CCN3CCC4=C(CC(=O)OC4)C23C1 (configuration not stated)	.	.	-13.8	1.6	.	.
COc1ccc(-n2nnnc2C(c2ccnc3ccccc23)N2CCC(n3c(=O)[nH]c4ccccc43)CC2)cc1 (configuration not stated)	.	.	18.0	16.6	.	.
CN1C(=O)C(C2c3ccccc3C(=O)N2Cc2ccc([N+](=O)[O-])cc2)C(=O)N(C)C1=O (configuration not stated)	4.5	20.8	9.6	7.9	-12.5	-2.9
CCCC[C@@H](C)C[C@@H](C)C(=O)N(C)[C@@H](CC(C)C)C(=O)N[C@H](C(=O)N(C)[C@H](C(=O)N1C[C@@H](O)C[C@H]1C(=O)N1C(=O)C=C[C@@H]1C)C(C)C)C(C)OC(C)=O (some centres not stated)	-23.9	52.5*	.	.	-22.2	.
O=C1c2cccc3cccc(c23)C(=O)N1/N=C/c1c(O)n(-c2ccccc2)c(=O)[nH]c1=O	-6.8	60.7*	-5.9	-0.3	-8.1	-15.5
CNCC(O)c1cccc(OC(=O)c2ccccc2C)c1 (configuration not stated)	-27.0	-9.7	-3.9	11.6	-26.8	23.5*
CCCOP(=O)(OCCC)C(NC(=O)c1ccccc1)=C(Cl)Cl	-3.3	32.7	5.5	0.0	-11.4	-2.7
O=C(O)CC1OCC=C2CN3CCC45C6=CC(=O)C(=O)C([N+](=O)[O-])=C6NC4C1C2CC35 (configuration not stated)	6.3	38.4*	.	.	-16.7	-8.2
Oc1c(Br)c(Br)c(Br)c(Br)c1Br	-7.5	37.1*	.	.	7.0	.
COc1cc(/C=C/c2nc3ccccc3c(=O)n2-c2ccc(O)cc2)ccc1O	0.1	-1.3	67.5*	16.2	5.0	0.6
CN1C(=O)C(c2ccc([N+](=O)[O-])cc2[N+](=O)[O-])C(=O)N(C)C1=O	-1.3	43.9*	6.3	6.3	-13.2	11.9
CC(C)OP(=O)(Oc1ccc(C(O)C(Cl)(Cl)Cl)cc1)OC(C)C (configuration not stated)	-12.7	59.5*	-10.8	5.4	0.4	5.7
CCC(C)(C)n1nnnc1C(c1cccs1)N1CC=C(c2ccc(F)cc2)CC1 (configuration not stated)	45.7*	19.9	25.4	9.5	-1.8	-5.3
Cc1ccc(C[n+]2c(-c3ccc(C)cc3)cc(-c3ccc(C)cc3)cc2-c2ccc(C)cc2)cc1	98.3*	-5.4	.	.	96.5*	.
CC12CCC(O)CC1CCC1C2CCC2(C)C(C(=O)CO)CCC12 (configuration not stated)	.	.	24.4	4.6	.	.
